# APJ antag = antagonists of human APJ apelin receptor; P35414; CHO-K1 APJ beta-arrestin complementation, luminescence; inhibition, % at 20 µM; 0.32% of 330,000 active; AID 2521;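 active = inhibition above about 40% at 20 µM, limit read from the data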;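 also: cells challenged with 10 nM apelin-13 agonist together with compound; plate controls were apelin-13 plus DMSO wells for no effect and DMSO wells lacking apelin-13 for full effect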
# EBI2 antag = EBI2 (human) antagonism | P32249 | EBI2 beta-arrestin recruitment, luminescence, 7a,25-OHC stimulated | inhibition, % at 5 µM | 0.81% of 360,000 active | AID 651636; in the data active = inhibition above about 38%;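 also: enzyme fragment complementation signal reports receptor beta-arrestin coupling in cells; 0% = agonist plus DMSO wells and 100% = wells without agonist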
# Target sequence (P32249 whole entry, looked up, the tested form may be a part): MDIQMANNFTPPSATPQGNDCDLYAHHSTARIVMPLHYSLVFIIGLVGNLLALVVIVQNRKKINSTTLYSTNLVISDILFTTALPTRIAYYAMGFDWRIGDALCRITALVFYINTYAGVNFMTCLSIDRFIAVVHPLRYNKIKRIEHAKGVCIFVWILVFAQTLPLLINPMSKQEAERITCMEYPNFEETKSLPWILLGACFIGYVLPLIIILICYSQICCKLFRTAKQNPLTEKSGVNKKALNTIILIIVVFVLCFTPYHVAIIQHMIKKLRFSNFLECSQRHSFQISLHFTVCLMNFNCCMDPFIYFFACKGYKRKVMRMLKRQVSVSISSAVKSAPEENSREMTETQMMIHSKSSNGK
# APJ ag = activates the human apelin receptor APJ. AID 2520. activation, % at 20 µM. P35414. 0.11% of 330,000 active. CHO-K1 APJ PathHunter beta-arrestin, luminescence; 0% DMSO wells, 100% apelin;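 active = activation more than six SD over the plate average, tested at 20 µM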;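 also: 0% = DMSO alone and 100% = apelin-13 at 10 nM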
#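 Incubation: overnight seeding, 90 min compound at 25 °C, 1 h detection; test system: PathHunter CHO-K1 APJ (AGTRL-1) beta-arrestin reporter cells; amount: 1000 cells/well; doses: one dose, 20 µM compound, 1% DMSO; measured by: beta-gal luminescence; measure: agonist-driven arrestin binding to APJ; benchmarks: negative DMSO alone, positive Apelin-13 at 10 nM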
# CXCR6 inh = CXCR6 (human) receptor inhibition. CHO-K1 PathHunter CXCR6 beta-arrestin, luminescence. inhibition, % at 20 µM. 0.36% of 360,000 active. AID 602244; in the data active = inhibition above about 34%, passing the limit was not always enough;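 also: antagonist mode with CXCL16 agonist at 10 nM final; 0% = 10 nM CXCL16 with DMSO and 100% = unstimulated wells without agonist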
# CCR6 antagonist = blocks CCL20-driven beta-arrestin recruitment at human CCR6. 0.49% of 340,000 active. CHO-K1 CCR6 PathHunter beta-arrestin, luminescence, CCL20-stimulated. P51684. inhibition, % at 20 µM;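 active = compounds whose inhibition of the agonist-driven luminescence signal at 20 µM reaches about 50%, limit read from the data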;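 also: cells stimulated with CCL20 at 14 nM final; plate controls were DMSO with CCL20 for no effect and DMSO without agonist for full effect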
# CXCR6 antag conf = CXCR6 antagonism confirmation, single concentration; inhibition, % at 20 µM; CHO-K1 CXCR6 PathHunter beta-arrestin, luminescence; shares compounds with CXCR6 inh; 65% of 700 active; AID 602409;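 active = mean inhibition over four retests above 40%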;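 also: receptor stimulated with 10 nM CXCL16 agonist; beta-galactosidase fragment complementation upon beta-arrestin recruitment to receptor; plate controls were CXCL16 plus DMSO for no effect and DMSO without CXCL16 for full effect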
# An asterisk follows results filed as active; . = no result given. Compounds with a hit are over-represented: about 1.5% of the library has one in this group of screens.
SMILES,APJ antag,EBI2 antag,APJ ag,CXCR6 inh,CCR6 antagonist,CXCR6 antag conf
Cc1cccc(NC(=O)NNC(=O)CCc2ccccc2)c1,11,10,1,5,-4,.
OCC[C@H]1C[C@H](O)[C@@H](O)[C@@]2(Cc3ccccc3O2)O1,-9,-1,-4,5,3,.
O=C(NCc1ccco1)c1nc2ccccc2s1,5,-8,-4,41*,6,11
Cc1c(Cl)cccc1NC(=S)NC(=O)c1cncc(Br)c1,16,6,-3,42*,33,35
Cc1ccc(OCC(=O)Nc2ccc(N(C)C)cc2)cc1,-26,1,-2,-3,12,.
O=C1C=CC(=O)N1CCNc1ncc(C(F)(F)F)cc1Cl,-12,11,-1,97*,.,77*
CCOC(=O)c1ccc(NC(=O)c2nc(S(=O)(=O)Cc3ccccc3)ncc2Cl)cc1,34,42*,-3,70*,89*,73*
N#CC(C#N)=C1C=CC=CN1/C(=C\c1ccco1)C(=O)c1ccccc1,.,78*,.,98*,100*,105*
O=C1CC(=O)N(CCNc2ncc(C(F)(F)F)cc2Cl)C(=O)N1,1,7,3,6,6,.
Cc1ccc(-c2cc3nc(-c4ccccc4)cc(N)n3n2)cc1,2,2,-1,2,-9,.
Cc1ccc2cccc(OC(=O)/C=C\c3ccccc3)c2n1,18,3,0,43*,27,39
CCC(=O)NC(=S)NNC(=O)c1ccc(OC)cc1,13,-3,-1,17,24,.
CC(=O)c1ccc(S(=O)(=O)N2CCN(C(=O)CN3C(=O)NC4(CCCC4)C3=O)CC2)cc1,-20,2,-5,9,5,.
CCOC(=O)C1=CCN(S(=O)(=O)c2ccccc2F)C1c1cccc(Cl)c1 (centres undefined),.,-26,.,4,.,.
CC(Oc1cccc(Br)c1)C(=O)NNC(=O)c1ccccn1 (centres undefined),15,-6,-4,52*,48,56*
CCC(C)[C@H](NC(=O)N1CCN(c2cccc(C(F)(F)F)c2)CC1)C(=O)OC (some centres undefined),25,-10,-1,51*,7,10
Cc1cccc(N=Cc2cc(Br)cc(Cl)c2O)c1,-11,-12,-1,54*,28,38
O=C(COc1ccc(Br)cc1)NNC(=O)c1cc(S(=O)(=O)N2CCOCC2)ccc1Cl,.,40,.,-16,12,.
CCOC(=O)C1=CCN(S(=O)(=O)c2ccc(F)cc2)C1c1cccc(F)c1 (centres undefined),.,-27,.,1,.,.
CC(=O)Nc1ccc(S(=O)(=O)N(C)CC(=O)N/N=C/c2ccc(C(=O)O)cc2)cc1,-10,-13,-1,88*,-6,-3
CCc1cc(-c2cnnn2Cc2ccccc2)ccc1-c1cn(CC(C)C)nn1,.,5,.,60*,.,8
Cc1cc(C)c(S(=O)(=O)NCCCn2ccnc2)cc1C,-12,-7,2,2,3,.
COc1ccc(C(=O)/C(=C\c2ccco2)N2C=CC=CC2=C(C#N)C#N)cc1,86*,54*,-8,84*,100*,103*
CCc1ccc2c(c1)/C(=C/C(=O)c1cccs1)C(=O)N2,-1,67*,3,41*,45,25
Cc1ccc2c(C)ccc(O)c2n1,35,-11,-6,65*,83*,76*
SMILES,APJ antag,EBI2 antag,APJ ag,CXCR6 inh,CCR6 antagonist,CXCR6 antag conf
Cc1ccnc(NS(=O)(=O)c2ccc(NC(=O)c3snnc3C)cc2)n1,4,3,2,-4,6,.
S=C(Nc1ccccc1)c1ccccn1,9,0,-7,56*,.,79*
Cc1ccccc1C(=O)Nc1nnc(-c2cccnc2)o1,-3,-1,-4,-13,6,.
Cc1ccc(NC(=O)c2nc(S(=O)(=O)Cc3ccccc3C)ncc2Cl)cc1C,21,56*,-3,50*,61*,60*
O=C(COc1ccccc1)Nc1ccc(S(=O)(=O)Nc2ccccn2)cc1,-6,-6,2,0,7,.
O=C(CCCC(=O)N(c1ccc(F)cc1)C(C(=O)NC1CCCC1)c1ccc(O)cc1)Nc1ccccn1 (centres undefined),-7,22,0,4,13,.
CCCc1cc(=O)oc2cc(OC(=O)CN3C(=O)NC4(CCCC4)C3=O)ccc12,8,28,-10,46*,67*,40
OCCN(CCO)c1cc2c3ccccc3ccc2c2ccccc12,.,-31,.,-23,-21,.
c1ccc(CN2CCC3CC2c2cc(N4CCOCC4)ccc23)cc1 (centres undefined),.,-6,.,7,4,.
CC(O)CN(CC(C)O)c1ccc2c(c1)Cc1cc([N+](=O)[O-])ccc1-2 (centres undefined),.,10,.,38*,55*,41*
CCOC(=O)C1(Cc2ccc(Cl)cc2)CCN(Cc2ccon2)CC1,19,-12,-1,70*,4,5
CC(=O)Nc1nc2ccccc2n1CCOc1ccccc1Cl,29,2,-5,41*,46,66*
C=CC[C@H](CC(=O)N(CCO)Cc1ccccc1)C(=O)N[C@H](COC(=O)[C@H](CC=C)CC(=O)OC(C)(C)C)Cc1ccccc1,8,8,-3,42*,29,25
COc1ccc(-c2sc3ccc(N4CCOCC4)cc3c2C#CCO)cc1,4,29,2,-12,-13,.
O=[N+]([O-])c1ccc(Cl)c(S(=O)(=O)/N=C(/c2ccccc2)N2CCOCC2)c1,-4,-3,-1,-18,-9,.
C=C[C@@H]1c2ccccc2N(S(=O)(=O)c2ccc(C)cc2)[C@H](c2ccc(C(=O)OC)cc2)C1(C#N)C#N,11,13,-3,2,10,.
NNC(=S)Nc1ccc(C(F)(F)F)cc1Cl,-12,-1,1,47*,31,7
CCC(=NOCc1ccccc1)C(=O)NNS(=O)(=O)c1ccc(C)cc1,.,-6,.,-6,-2,.
CCOc1ccc(C(=O)N/N=C/c2cccc3cccnc23)cc1,25,2,-3,56*,.,64*
CC(=O)c1cccc(NC(=O)C2Cc3c(-c4ccc5c(c4)OCO5)ccnc3O2)c1 (centres undefined),.,-7,.,0,.,.
COc1ccc(-n2nnnc2S(=O)(=O)CC(=O)N2CCCCC2)cc1,25,43*,-1,48*,47,49*
COc1ccc(C(=O)NC(=S)Nc2ccc([N+](=O)[O-])cc2C)cc1OC,34,14,-10,50*,68*,55*
Oc1cccc(/C=C/c2ccc3cccc(O)c3n2)c1,-10,-6,0,30,31,.
O=S(=O)(c1cccc(Br)c1)N1CCN(C(=S)NCC2CCCO2)CC1 (centres undefined),11,0,-3,2,3,.
